Results on 20 compounds are retold here after ChEMBL document CHEMBL4368882, “Synthesis and biological evaluation against Leishmania donovani of novel hybrid molecules containing indazole-based 2-pyrone scaffolds” (Medchemcomm, 2019).

pIC50: −log10 of the molar value.

Data set [1] is described as follows: Cytotoxicity against mouse RAW264.7 cells after 48 hrs by resazurin dye-based assay. The format is cell-based. In a few lines: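 RAW 264.7 cells seeded at 2 × 10⁴ per well in DMEM with 10% HIFBS and penicillin–streptomycin, 24 h preculture. Two-fold serial dilutions for 48 h at 37 °C, 5% CO₂. Resazurin (450 μM, 10 μL) added for 4 h in the dark, OD570/OD600 read. CC50 is the concentration reducing macrophage growth by 50%.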

Data set [2] relates to Leishmania donovani. The data set is described as follows: Antileishmanial activity against Leishmania donovani MHOM/ET/67/HU3 intramacrophage amastigotes infected in mouse RAW264.7 cells after 48 hrs by SYBR green1 dye-based fluorescence assay. Type of data set: functional, organism-based. Conditions: MHOM/ET/67/HU3, RAW264.7, 48 h. The essentials: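 RAW 264.7 macrophages (2 × 10⁴ per well, 24 h preculture) infected with axenic amastigotes at 16:1 parasite:macrophage for 24 h. Extracellular parasites then removed. Two-fold serial dilutions from 100 μM maximum in DMEM complete medium for 48 h. Cells lysed in Direct PCR Lysis Reagent with 3 freeze–thaw cycles and proteinase K 50 μg mL⁻¹ at 55 °C overnight. Extract mixed with SYBR Green I.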

Data set [3] relates to Leishmania donovani. Description: Antileishmanial activity against Leishmania donovani MHOM/ET/67/HU3 axenic amastigotes after 72 hrs by resazurin dye-based assay. The format is functional, organism-based. Conditions: MHOM/ET/67/HU3, 72 h. (In general: Resazurin is reduced to fluorescent resorufin, in cell work by metabolically active cells.)
Data set [4] can be described thus: Selectivity index, ratio of CC50 for mouse RAW264.7 cells to IC50 for Leishmania donovani MHOM/ET/67/HU3 intramacrophage amastigotes infected in mouse RAW264.7 cells. Type of data set: toxicity, cell-based. Conditions: read-out: Ratio CC50/IC50. The essentials: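 Ratio of the RAW 264.7 CC₅₀ to the intramacrophage amastigote IC₅₀, both measured in this work.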

`CC1=CC(=O)/C(=C(/C)Nc2ccc3cnn(Cc4ccc(C)cc4)c3c2)C(=O)O1` yielded a cytotoxic concentration (CC50) at 48 h in data set [1] above 100 µM. Further, the pIC50 in the data set on Leishmania donovani [2] and in the data set with Leishmania donovani [3] was below 4.00 in each case.
Compound `CC1=CC(=O)/C(=C(/C)Nc2ccc3cn(Cc4ccc(C)cc4)nc3c2)C(=O)O1` gave a 50% cytotoxic concentration (CC50) at 48 h in data set [1] above 100 µM. Further, the pIC50 was 4.24 in the data set on Leishmania donovani [2] and 4.30 in the data set with Leishmania donovani [3].
On the same counts, the results for `CCn1ncc2cc(N/C(C)=C3\C(=O)C=C(C)OC3=O)ccc21` are above 100 µM, below 4.00 and below 4.00.
Regarding `CCn1cc2ccc(N/C(C)=C3\C(=O)C=C(C)OC3=O)cc2n1`, the CC50 at 48 h in data set [1] is above 100 µM. Moreover, the pIC50 in the data set on Leishmania donovani [2] and in the data set with Leishmania donovani [3] was below 4.00 in each case.
As to `CCn1nc(Cl)c2ccc(N/C(C)=C3\C(=O)C=C(C)OC3=O)cc21`, it took 6.23 µM to reach half-maximal cytotoxicity in data set [1] (CC50 at 48 h). The selectivity ratio in data set [4] was determined as 0.96. Moreover, the results for the pIC50 in the data set on Leishmania donovani [2] and in the data set on Leishmania donovani [3] were 5.19 and 4.96, respectively.
In data set [1], `C=CCn1ncc2ccc(N/C(C)=C3\C(=O)C=C(C)OC3=O)cc21` registered a CC50 at 48 h above 100 µM. The pIC50 in the data set with Leishmania donovani [2] and in the data set with Leishmania donovani [3] was below 4.00 in each case.
For `C=CCn1ncc2cc(N/C(C)=C3\C(=O)C=C(C)OC3=O)ccc21`, in data set [1], the CC50 at 48 h is above 100 µM. The pIC50 in the data set with Leishmania donovani [2] and in the data set with Leishmania donovani [3] was below 4.00 throughout.
Compound `C=CCn1nc(Cl)c2ccc(N/C(C)=C3\C(=O)C=C(C)OC3=O)cc21` showed a CC50 at 48 h in data set [1] above 100 µM. Further, the pIC50 in the data set on Leishmania donovani [2] and in the data set on Leishmania donovani [3] was below 4.00 in each case.
`CC1=CC(=O)/C(=C(/C)Nc2ccc3c(Cl)n(Cc4ccc(C)cc4)nc3c2)C(=O)O1` displayed a CC50 at 48 h in data set [1] above 100 µM. Also, the pIC50 with Leishmania donovani [2] and in the data set with Leishmania donovani [3] was below 4.00 each time.
In data set [1], `CC1=CC(=O)/C(=C(/C)Nc2ccc3cnn(C)c3c2)C(=O)O1` returned a CC50 at 48 h above 100 µM. Further, the pIC50 in the data set on Leishmania donovani [2] and with Leishmania donovani [3] was below 4.00 throughout.
Regarding `CCn1cc2cc(N/C(C)=C3\C(=O)C=C(C)OC3=O)ccc2n1`, the CC50 at 48 h in data set [1] was above 100 µM. Besides, the pIC50 in the data set with Leishmania donovani [2] and with Leishmania donovani [3] was below 4.00 throughout.
`C=CCn1cc2ccc(N/C(C)=C3\C(=O)C=C(C)OC3=O)cc2n1` displayed a CC50 at 48 h in data set [1] above 100 µM. The pIC50 in the data set with Leishmania donovani [2] and in the data set on Leishmania donovani [3] was below 4.00 throughout.
In data set [1], `CCn1nc2cc(N/C(C)=C3\C(=O)C=C(C)OC3=O)ccc2c1Cl` yielded a CC50 at 48 h of 6.25 µM. Besides, the selectivity ratio in data set [4] turned out to be 2.77. For the same compound, the values for the pIC50 with Leishmania donovani [2] and with Leishmania donovani [3] were 5.65 and 5.61, respectively.
With `CC1=CC(=O)/C(=C(/C)Nc2ccc3c(cnn3C)c2)C(=O)O1`, in data set [1], the CC50 at 48 h was above 100 µM. For the same compound, the pIC50 in the data set on Leishmania donovani [2] and with Leishmania donovani [3] was below 4.00 throughout.
Turning to `CC1=CC(=O)/C(=C(/C)Nc2ccc3c(Cl)nn(Cc4ccc(C)cc4)c3c2)C(=O)O1`, the CC50 at 48 h in data set [1] was above 100 µM. Also, the pIC50 in the data set with Leishmania donovani [2] was 4.30; in the data set with Leishmania donovani [3] it was 4.20.
On the same counts, the results for `CC1=CC(=O)/C(=C(/C)Nc2ccc3c(Cl)nn(C)c3c2)C(=O)O1` are above 100 µM, below 4.00 and below 4.00.
For `CC1=CC(=O)/C(=C(/C)Nc2ccc3nn(C)cc3c2)C(=O)O1`, in that order: above 100 µM, below 4.00 and below 4.00.
As to `CC1=CC(=O)/C(=C(/C)Nc2ccc3c(Cl)n(C)nc3c2)C(=O)O1`, it took 6.26 µM to reach half-maximal cytotoxicity in data set [1] (CC50 at 48 h). For the same compound, the selectivity ratio in data set [4] came to 1.92. The pIC50 in the data set on Leishmania donovani [2] was 5.49; in the data set on Leishmania donovani [3], 4.92.
`CCn1ncc2ccc(N/C(C)=C3\C(=O)C=C(C)OC3=O)cc21` came in with a CC50 at 48 h in data set [1] above 100 µM. Moreover, the pIC50 in the data set on Leishmania donovani [2] and with Leishmania donovani [3] was below 4.00 each time.
The compound `C[C@@H]1[C@H](O)[C@@H](C)/C=C/C=C/C=C/C=C/C=C/C=C/C=C/[C@H](O[C@@H]2O[C@H](C)[C@@H](O)[C@H](N)[C@@H]2O)C[C@@H]2O[C@](O)(C[C@@H](O)C[C@@H](O)[C@H](O)CC[C@@H](O)C[C@@H](O)CC(=O)O[C@H]1C)C[C@H](O)[C@H]2C(=O)O` [AMPHOTERICIN B] showed a CC50 at 48 h in data set [1] of 4.23 µM. This compound showed a pIC50 with Leishmania donovani [2] of 6.94.

One may read the CC50 as the concentration at which the toxic effect on the cells reaches its halfway point. A higher CC50 goes with lower toxicity to the cells. As a reminder, the pIC50 is the IC50 on a negative log10 scale, so that one unit is a factor of ten. The low end stands for a large IC50, the high end for a small IC50.
